# CSC inhib: blocks cancer stem cells; cancer stem cell-like cells viability, luminescence; inhibition, % at 7.5 µM; actives 1.1% (n = 300,000); AID 2717; in the data active = inhibition above about 75%; inconclusive = no clear call, values can overlap the other calls; tested in HMLE shEcad cells
# SKKanGAS inh: inhibitors of SKKanGAS S. pyogenes growth in kanamycin (SK-promoter or general growth effect). inhibition, % at 7.5 µM. actives 1.3% (n = 300,000). BacTiter-Glo, 6 h;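 active = mean replicate score, as percent of positive control median, at least 50; inconclusive = mean below 50 but one replicate at or above 50; inactive = mean and every replicate below 50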;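 note: strain carries kanamycin resistance gene driven by streptokinase promoter and grows in 40 µg/ml kanamycin; loss of luminescence reflects streptokinase promoter inhibition or plain growth inhibition; 0% = median of DMSO wells and 100% = positive control at its reference dose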
# Mdm2 MdmX PPI: inhibitors of human Mdm2/MdmX interaction | O15151+Q00987 | SaOS-2 split-luciferase Mdm2/MdmX complementation, luminescence | inhibition, % at 8 µM | actives 3% (n = 330,000) | AID 485346;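 active = inhibition of at least 50% at 8 µM in the primary screen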
# Target sequence (O15151 whole entry, looked up): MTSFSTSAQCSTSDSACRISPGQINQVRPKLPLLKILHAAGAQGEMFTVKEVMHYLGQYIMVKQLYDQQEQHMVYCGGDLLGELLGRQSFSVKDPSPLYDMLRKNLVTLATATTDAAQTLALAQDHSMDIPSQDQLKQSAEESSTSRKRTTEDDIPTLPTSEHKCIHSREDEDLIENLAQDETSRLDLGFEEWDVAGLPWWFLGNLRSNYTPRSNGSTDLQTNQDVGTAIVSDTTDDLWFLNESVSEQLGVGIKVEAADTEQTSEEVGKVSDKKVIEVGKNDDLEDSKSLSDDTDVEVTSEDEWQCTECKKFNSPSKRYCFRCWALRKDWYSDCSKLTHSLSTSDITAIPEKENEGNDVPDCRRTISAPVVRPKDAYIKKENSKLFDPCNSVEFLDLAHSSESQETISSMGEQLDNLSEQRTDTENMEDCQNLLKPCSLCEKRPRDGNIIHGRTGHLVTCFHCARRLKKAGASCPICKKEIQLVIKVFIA
# Target sequence (Q00987 whole entry, looked up): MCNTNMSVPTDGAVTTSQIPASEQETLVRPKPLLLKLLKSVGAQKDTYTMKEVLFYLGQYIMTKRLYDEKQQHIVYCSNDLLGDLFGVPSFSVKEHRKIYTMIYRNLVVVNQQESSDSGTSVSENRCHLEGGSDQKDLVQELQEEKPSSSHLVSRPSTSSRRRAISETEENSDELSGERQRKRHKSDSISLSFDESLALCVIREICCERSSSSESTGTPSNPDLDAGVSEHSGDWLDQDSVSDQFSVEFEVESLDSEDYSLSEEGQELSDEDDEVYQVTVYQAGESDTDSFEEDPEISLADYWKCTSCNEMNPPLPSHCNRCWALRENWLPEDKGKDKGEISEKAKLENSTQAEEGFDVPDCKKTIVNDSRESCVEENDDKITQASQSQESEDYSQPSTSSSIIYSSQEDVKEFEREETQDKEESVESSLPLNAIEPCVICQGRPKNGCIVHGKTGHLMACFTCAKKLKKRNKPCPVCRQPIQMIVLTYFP
# Calb FLC: C. albicans growth modulation with fluconazole; AID 1979; growth inhibition, % (no concentration beside the values); C. albicans CaCi-2 (fluconazole-resistant clinical isolate) + fluconazole, Alamar Blue growth, 48 h; actives 0.57% (n = 300,000);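 active = growth inhibition above about 58% in most replicates, limit read from the data, passing the limit was not always enough; inconclusive = exactly half the replicates above a set limit; inactive = most replicates below a set limit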;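 note: all wells also contain fluconazole at 8 µg/ml as a sub-toxic cotreatment; 0% = median of DMSO wells and 100% = median of geldanamycin control wells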
# T cruzi inh: blocks replication of Trypanosoma cruzi; T. cruzi beta-gal in NIH3T3, luminescence, 90 h; inhibition, % (no concentration beside the values); actives 1.4% (n = 300,000);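 active = mean inhibition across valid replicates above about 55%, limit read from the data; inconclusive = mean below that limit but half or more replicates reach it; inactive = mean below it, under half of replicates reach it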;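 note: signal also drops with host cell toxicity which is not excluded here; 0% = plate median of DMSO wells and 100% = zero luminescence signal; higher percent means less beta-gal luminescence so fewer parasites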
#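 Read-out: Parasite load inhibition, % | Test system: Mouse NIH/3T3 fibroblasts infected with β-gal-expressing T. cruzi Tulahuen C4 | Amount: 5,000 cells/well | Medium: DMEM, 2% fetal bovine serum | Signal: GalScreen β-gal luminescence, detergent lysis, 60 min | Timing: 3 h attach, ≥90 h co-culture | Also added: Tulahuen C4 trypomastigotes, 5000/well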
# Beta cell apopt: beta cell apoptosis inhibition; AID 435005; protection from apoptosis, % (concentration not given with the values); actives 0.8% (n = 300,000); INS-1E cytokine-induced death, ATP luminescence, 48 h; percent of positive-control rescue, neutral wells zero;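 active = Every replicate reaches about 75%, or at least half do and their mean reaches it too, limit read from the data; inconclusive = At least half of replicates reach the limit but their mean does not; inactive = Under half of replicates reach the limit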;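 note: 0% = cytokine-treated negative control wells and 100% = positive control rescue; higher means more ATP so stronger rescue from cytokine killing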
# Mdm2-MdmX conf: confirmation of human Mdm2/MdmX interaction inhibitors; AID 489028; actives 55% (n = 10,000); inhibition, % at 8 µM; shares compounds with Mdm2 MdmX PPI; Mdm2-MdmX binding, luminescent assay; in the data active = inhibition above about 40%
# FLuc counter: inhibits full-length luciferase, flagging false Mdm2/MdmX hits. inhibition, % at 8 µM. AID 504607. shares compounds with Mdm2 MdmX PPI. actives 77% (n = 6,200). SaOS-2 full-length luciferase counterscreen, luminescence;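 active = mean inhibition at 8 µM reaching about 37%, which flags the compound as non-specific, limit read from the data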;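 note: p53-null SaOS-2 cells with luciferase driven by a doxycycline-inducible promoter; compound on cells about two nights before reading with doxycycline added after day one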
# * hit, by the source's call; ? = inconclusive; · = not tested or not shown. Only some compounds are listed: those with a hit (about 5.7% of all), similar ones and a draw of the others.
SMILES,CSC inhib,SKKanGAS inh,Mdm2 MdmX PPI,Calb FLC,T cruzi inh,Beta cell apopt,Mdm2-MdmX conf,FLuc counter
Cc1cccc(N2CCN(C(=O)Cc3cn(C)c4ccccc34)CC2)c1C,33,2,53*,2,13,·,43*,55*
Cc1ccc(C)c(NC(=S)N=Nc2c(O)n(C)c3ccc(S(=O)(=O)N4CCOCC4)cc23)c1,31,-13,67*,-6,0,48,45*,59*
O=C(N/N=C/c1cccc(O)c1)c1ccc(NC(=O)C2CCCCC2)cc1,11,1,30,?,-9,5,·,·
O=C(Nc1ccc2snnc2c1)Nc1cccc2ccccc12,29,26,67*,-5,16,41,20,·
O=C(Nc1ccc(OCC(F)(F)C(F)F)c(C(F)(F)F)c1)c1ccccc1O,1,81*,94*,7,6,122*,92*,28
CC1(C)C(c2ccco2)=[N+]([O-])C2(CCCCC2=O)N1O (stereo not given),-12,1,-17,-3,0,-2,·,·
COc1cc(NC(=O)c2cccc3c2C(=O)N(C2CCCCC2)C3)cc(OC)c1OC,8,29,78*,33,32,8,43*,61*
NC(=O)Cn1cc(/C=N\NS(=O)(=O)c2ccc(Cl)cc2)c2ccccc21,-2,24,14,4,-3,-8,·,·
COc1ccc2c(c1)-c1c(sn(-c3ccc(OC)c(OC)c3)c1=S)C(C)(C)N2,74,20,55*,34,37,·,19,·
Cc1ccc(OCC(=O)Nc2ccc3oc(=O)ccc3c2)c(C)c1,·,-5,-4,-1,0,2,·,·
Cc1ccc(Sc2c(CO)c(-c3ccccc3)nn2C)cc1,-4,4,51*,-2,-20,34,47*,92*
Cc1onc(-c2ccccc2)c1C(=O)N(Cc1ccco1)Cc1cccs1,·,-1,·,8,3,·,·,·
N#Cc1ccccc1S(=O)(=O)N1CCN(c2cnccn2)CC1,8,-5,-8,12,-12,4,·,·
CCc1c(C)sc2nc(C(C)C)nc(SCC(=O)N3CCc4ccccc4C3)c12,192*,62*,95*,-4,35,105*,58*,74*
Cc1ccc2c(c1)C(=O)N1[C@H]3c4cc(Cl)ccc4OC[C@@H]3[C@H](c3ccccc3)[C@]1(C)C(=O)N2,35,·,47,·,·,-5,·,·
CC(C)n1c(CN2CCN(C(=O)c3ccco3)CC2)nc2c1c(=O)n(C)c(=O)n2C,4,7,17,1,2,3,·,·
CCN=C1S/C(=C/c2ccc(-c3ccc(Cl)cc3C(=O)O)o2)C(=O)N1CC,-1,24,5,24,-6,-11,·,·
CC(C)(C)n1nc(-c2ccc(Cl)cc2)c2c(N)ncnc21,-3,2,81*,-6,48,-24,63*,38*
COc1ccc(/C=N/NC(=O)c2ccc(Br)cc2)cc1Cn1cc(Cl)cn1,-7,6,44,-17,15,12,·,·
CC(C)c1ccc(/C=N/NC(=O)c2cc(-c3cccc([N+](=O)[O-])c3)n[nH]2)cc1,62,11,51*,10,-9,4,17,·
Cc1[nH]c2ccccc2c1C(O)CN1CCN(c2cccc(C(F)(F)F)c2)CC1 (stereo not given),-6,-3,59*,-5,42,-14,29,·
COc1cccc(C(=O)Nc2cc(NC(=O)c3cccs3)ccc2C)c1OC,3,6,32,1,-15,0,·,·
COc1ccccc1N1CCN(c2nc3ccccc3nc2C(C#N)C(=O)OC(C)C)CC1 (stereo not given),8,25,17,12,43,10,·,·
COc1ccc(CN2C(=O)c3ccccc3C2=O)cc1C(=O)Nc1ccccc1N1CCOCC1,1,16,21,38,-24,-1,·,·
COc1cc2c(cc1NC(=O)CN(C)Cc1ccc(OC)c(OC)c1)oc1ccccc12,·,14,51*,-10,50,11,59*,58*
SMILES,CSC inhib,SKKanGAS inh,Mdm2 MdmX PPI,Calb FLC,T cruzi inh,Beta cell apopt,Mdm2-MdmX conf,FLuc counter
C#CC(=O)N(c1ccc(OC)c(OC)c1)C(C(=O)NC1CCCC1)c1cccs1 (stereo not given),10,-7,99*,2,26,50,100*,53*
CC(=O)c1cccc(NS(=O)(=O)c2ccc(N/C=C\C(=O)c3ccc(C)cc3)cc2)c1,-6,5,41,-22,-1,45,·,·
CN1CCCCC1CCN1c2ccccc2Sc2ccc(S(C)=O)cc21 (stereo not given),3,1,24,-15,12,-12,·,·
CCN1CCN(Cc2ccc(NC(=O)c3cc(NC(=O)c4cc(-c5ccc(OC)cc5)n[nH]4)cc(OC)c3)cc2C(F)(F)F)CC1,?,71*,95*,52,45,10,24,·
CC(C)(C)/C(COc1ccccc1[N+](=O)[O-])=N/O,·,3,18,-4,0,-5,·,·
O=c1c2cn[nH]c2nc(SCc2cc(=O)n3cc(Br)ccc3n2)n1-c1ccc(Br)cc1,·,25,24,33,18,-16,·,·
CCc1ccccc1N(CC)C(=O)C1CCN(c2ncnc3c2nc2n3CCCCC2)CC1,-14,2,64*,-1,24,12,7,·
Cc1nc(N)sc1C(=O)N/N=C/c1c[nH]c2ccccc12,-1,-15,51*,-11,35,-1,23,·
CCc1cc2c(=O)nc3n(c2s1)Cc1ccccc1/C3=C(/O)c1cccc([N+](=O)[O-])c1,4,14,18,-4,-4,-2,·,·
CCc1nc(SCC(=O)Nc2ccc3c(c2)OCCO3)c2oc3ccccc3c2n1,44,3,86*,-3,16,10,9,·
CC1CCCC(C)N1CCCNC(=O)c1ccc2c(c1)NC(=O)c1ccccc1S2 (stereo not given),9,-2,3,?,13,-5,·,·
COc1ccc(-c2ccc3c(c2)S(=O)(=O)c2cccc(C(=O)NC4CCCCC4)c2C3=O)cc1OC,14,·,6,·,·,-7,·,·
COc1ccc(-n2cc(-c3ccccc3)c3c(N4CC(C)OC(C)C4)ncnc32)cc1 (stereo not given),69,15,64*,6,7,9,50*,84*
N#CC(c1ccc(Cl)cc1)c1ccc2c(C(F)(F)F)cc(C(F)(F)F)nc2n1 (stereo not given),-13,38,99*,4,?,124*,95*,24
O=C(CN1C(=O)/C(=C\c2cccc(Cl)c2)Oc2ccccc21)N1CCN(c2ccccn2)CC1,20,1,65*,7,8,0,13,·
COc1ccccc1CCNC(=O)CCSc1nc(-c2ccco2)cc(C(F)(F)F)n1,21,6,23,6,25,6,·,·

# High-throughput results from PubChem.
